The results in this text go back to ChEMBL document CHEMBL1142174, “Pyrazinoic acid and its n-propyl ester inhibit fatty acid synthase type I in replicating tubercle bacilli” (2007).

Test [1] relates to Mycobacterium tuberculosis variant bovis BCG. The experiment in a line: Inhibition of fatty acid synthase 1 in Mycobacterium bovis BCG assessed as incorporation of [1-14C]acetate in C16 biosynthesis at 1500 ug/ml at pH 6.0. Put shortly: (§1)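 M. bovis BCG was exposed to drug in medium at pH 6 or 6.8, then labelled with [1-14C]acetate. Extracted fatty acids were analysed by HPLC for 14C-labelled C16.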

The test system is the same in test [2]. The experiment in a line: Inhibition of fatty acid synthase 1 in Mycobacterium bovis BCG assessed as incorporation of [1-14C]acetate in C16 biosynthesis at 1500 ug/ml at pH 6.8. Put shortly:
as §1

In general, inhibition refers to the relative decrease from the control value, in per cent. For the compound `O=C(O)c1cnccn1` [PYRAZINOIC ACID], the inhibition in test [1] was 97%; in test [2], 30%.
